# Test results as given in PMC13080778 (The Journal of general physiology, 2026).
# Several values for one entry are separate records, joined by “and”; a condition that tells them apart may be missing. Equal entries are not always repeated. Structures can show the parent of a compound that is named as a salt. Marks after values point to notes of the source that are not given here.
# Columns and labels:
# CaV1.4 M1426A = CaV1.4 M1426A (Homo sapiens, UniProt O60840, M1426A); assay: Whole-cell patch-clamp of ICa in HEK293T cells, CaV1.4 M1426A mutant; assay type: cell-based
# CaV1.4 T1007Y = CaV1.4 T1007Y (Homo sapiens, UniProt O60840, T1007Y); assay: Whole-cell patch-clamp of ICa in HEK293T cells, CaV1.4 T1007Y mutant; assay type: cell-based
# Sequence of CaV1.4 T1007Y (O60840 whole entry T1007Y): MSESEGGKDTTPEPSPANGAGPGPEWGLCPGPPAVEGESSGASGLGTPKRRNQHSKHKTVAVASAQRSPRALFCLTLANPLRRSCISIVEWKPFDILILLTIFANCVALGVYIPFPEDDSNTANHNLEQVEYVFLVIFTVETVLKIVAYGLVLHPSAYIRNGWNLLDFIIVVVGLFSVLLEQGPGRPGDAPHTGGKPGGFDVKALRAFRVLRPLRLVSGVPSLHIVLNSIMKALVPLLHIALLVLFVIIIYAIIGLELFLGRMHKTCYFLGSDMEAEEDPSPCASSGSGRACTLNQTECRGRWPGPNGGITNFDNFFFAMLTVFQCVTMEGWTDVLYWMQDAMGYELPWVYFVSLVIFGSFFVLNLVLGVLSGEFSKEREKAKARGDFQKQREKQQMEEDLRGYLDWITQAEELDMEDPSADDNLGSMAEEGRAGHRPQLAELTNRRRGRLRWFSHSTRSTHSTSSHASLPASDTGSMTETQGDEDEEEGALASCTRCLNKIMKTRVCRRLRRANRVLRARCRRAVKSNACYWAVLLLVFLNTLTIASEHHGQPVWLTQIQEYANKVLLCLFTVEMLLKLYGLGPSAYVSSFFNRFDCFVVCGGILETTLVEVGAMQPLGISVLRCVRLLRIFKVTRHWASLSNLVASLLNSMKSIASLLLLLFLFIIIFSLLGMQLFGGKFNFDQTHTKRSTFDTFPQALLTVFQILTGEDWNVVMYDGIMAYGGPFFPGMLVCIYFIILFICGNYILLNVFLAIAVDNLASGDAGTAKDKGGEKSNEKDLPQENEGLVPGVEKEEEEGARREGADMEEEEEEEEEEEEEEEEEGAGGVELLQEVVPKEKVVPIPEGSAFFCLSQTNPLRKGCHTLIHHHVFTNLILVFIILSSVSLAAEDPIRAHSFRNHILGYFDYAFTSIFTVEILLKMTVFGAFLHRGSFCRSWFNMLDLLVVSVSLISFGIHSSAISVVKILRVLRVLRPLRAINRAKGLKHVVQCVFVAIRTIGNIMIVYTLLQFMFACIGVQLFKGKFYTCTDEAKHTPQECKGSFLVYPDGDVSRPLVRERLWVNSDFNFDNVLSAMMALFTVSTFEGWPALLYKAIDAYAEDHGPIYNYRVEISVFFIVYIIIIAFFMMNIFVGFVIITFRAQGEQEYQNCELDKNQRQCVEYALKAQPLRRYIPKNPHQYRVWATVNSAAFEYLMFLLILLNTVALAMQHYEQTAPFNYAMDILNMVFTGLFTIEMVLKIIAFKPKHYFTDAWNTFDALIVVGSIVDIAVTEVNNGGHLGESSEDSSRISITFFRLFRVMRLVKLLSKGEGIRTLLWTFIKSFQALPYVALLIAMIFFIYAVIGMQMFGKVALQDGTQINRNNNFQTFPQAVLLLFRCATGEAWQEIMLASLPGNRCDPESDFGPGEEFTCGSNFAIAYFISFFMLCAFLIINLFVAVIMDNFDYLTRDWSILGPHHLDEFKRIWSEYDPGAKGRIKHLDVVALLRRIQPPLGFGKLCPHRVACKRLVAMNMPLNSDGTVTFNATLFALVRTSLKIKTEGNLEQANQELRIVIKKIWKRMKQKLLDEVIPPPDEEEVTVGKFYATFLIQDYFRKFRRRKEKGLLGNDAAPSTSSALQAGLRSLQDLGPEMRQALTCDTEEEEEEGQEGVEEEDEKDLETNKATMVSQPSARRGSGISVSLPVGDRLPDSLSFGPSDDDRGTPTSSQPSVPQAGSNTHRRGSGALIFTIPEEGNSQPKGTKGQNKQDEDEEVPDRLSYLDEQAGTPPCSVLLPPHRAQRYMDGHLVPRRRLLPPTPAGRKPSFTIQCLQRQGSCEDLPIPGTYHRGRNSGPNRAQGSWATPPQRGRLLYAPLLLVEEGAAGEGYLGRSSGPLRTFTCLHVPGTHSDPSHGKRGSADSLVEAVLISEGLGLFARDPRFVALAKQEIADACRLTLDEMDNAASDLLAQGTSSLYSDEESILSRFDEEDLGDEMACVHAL
# Sequence of CaV1.4 T1007Y (Q08289 whole entry partner): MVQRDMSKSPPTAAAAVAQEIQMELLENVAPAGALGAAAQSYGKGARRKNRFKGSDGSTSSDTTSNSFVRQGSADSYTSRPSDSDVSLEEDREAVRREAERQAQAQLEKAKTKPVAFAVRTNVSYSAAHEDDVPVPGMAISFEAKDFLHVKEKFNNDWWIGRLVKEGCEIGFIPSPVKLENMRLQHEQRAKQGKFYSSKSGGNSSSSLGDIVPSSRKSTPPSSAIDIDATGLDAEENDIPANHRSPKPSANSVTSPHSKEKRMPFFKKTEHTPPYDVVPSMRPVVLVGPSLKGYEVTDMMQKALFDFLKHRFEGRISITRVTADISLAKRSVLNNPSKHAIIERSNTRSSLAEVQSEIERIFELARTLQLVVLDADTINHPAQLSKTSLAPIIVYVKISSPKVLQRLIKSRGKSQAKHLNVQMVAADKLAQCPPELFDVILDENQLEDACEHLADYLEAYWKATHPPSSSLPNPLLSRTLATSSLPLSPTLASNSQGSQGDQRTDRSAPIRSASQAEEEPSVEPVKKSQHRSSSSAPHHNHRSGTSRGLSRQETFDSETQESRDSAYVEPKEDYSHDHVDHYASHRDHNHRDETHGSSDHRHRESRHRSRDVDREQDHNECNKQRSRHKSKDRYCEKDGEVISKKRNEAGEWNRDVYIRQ
# Sequence of CaV1.4 T1007Y (Q7Z3S7 20-991 partner limits assumed): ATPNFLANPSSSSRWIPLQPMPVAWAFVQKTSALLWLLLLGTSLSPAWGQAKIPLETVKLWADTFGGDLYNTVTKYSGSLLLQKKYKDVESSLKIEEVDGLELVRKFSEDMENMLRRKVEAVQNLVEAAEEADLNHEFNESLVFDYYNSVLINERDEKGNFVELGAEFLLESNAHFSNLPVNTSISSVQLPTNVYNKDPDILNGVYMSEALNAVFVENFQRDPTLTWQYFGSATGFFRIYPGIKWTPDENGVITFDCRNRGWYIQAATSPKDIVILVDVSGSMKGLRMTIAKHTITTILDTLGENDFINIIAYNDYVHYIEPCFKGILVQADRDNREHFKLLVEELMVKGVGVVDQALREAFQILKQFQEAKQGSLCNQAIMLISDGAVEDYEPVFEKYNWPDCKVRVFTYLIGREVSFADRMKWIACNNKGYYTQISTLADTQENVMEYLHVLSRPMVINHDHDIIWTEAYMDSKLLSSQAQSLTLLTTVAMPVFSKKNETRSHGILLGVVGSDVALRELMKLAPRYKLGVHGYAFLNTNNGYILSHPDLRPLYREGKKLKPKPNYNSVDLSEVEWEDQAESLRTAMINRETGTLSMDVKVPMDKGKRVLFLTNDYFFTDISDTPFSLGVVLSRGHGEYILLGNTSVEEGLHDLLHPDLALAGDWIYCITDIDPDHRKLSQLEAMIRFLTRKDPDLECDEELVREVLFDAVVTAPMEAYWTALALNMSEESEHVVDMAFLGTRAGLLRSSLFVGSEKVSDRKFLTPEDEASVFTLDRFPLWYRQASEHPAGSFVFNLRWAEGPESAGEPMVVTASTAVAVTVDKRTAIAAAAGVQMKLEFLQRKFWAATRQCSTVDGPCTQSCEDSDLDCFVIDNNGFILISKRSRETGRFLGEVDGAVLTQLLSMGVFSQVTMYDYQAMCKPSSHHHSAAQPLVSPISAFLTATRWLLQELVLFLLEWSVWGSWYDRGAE
# Sequence of CaV1.4 T1007Y (Q7Z3S7 992-1137 partner limits assumed): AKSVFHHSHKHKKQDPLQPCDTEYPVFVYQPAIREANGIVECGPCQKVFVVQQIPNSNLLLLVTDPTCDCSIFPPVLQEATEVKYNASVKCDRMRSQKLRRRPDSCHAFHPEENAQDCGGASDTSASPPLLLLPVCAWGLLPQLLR
# CaV1.2 V1063M = CaV1.2 V1063M (Oryctolagus cuniculus, UniProt P15381, V1063M); assay: Whole-cell patch-clamp of ICa in HEK293T cells, CaV1.2 V1063M mutant; assay type: cell-based, rabbit
# CaV1.4 M1004A = CaV1.4 M1004A (Homo sapiens, UniProt O60840, M1004A); assay: Whole-cell patch-clamp of ICa in HEK293T cells, CaV1.4 M1004A mutant; assay type: cell-based
# CaV3 channels = settings: ref Xiang et al., 2011; cited from earlier work
# CaV3.2 = CaV3.2 (Homo sapiens, UniProt O95180); assay: Whole-cell patch-clamp of Ca2+ currents; assay type: cell-based
# In short: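 HEK293T cells co-transfected (Fugene 6) with CaV3.2 plus β2x13, α2δ-4 and eGFP; whole-cell recordings at room temperature 36–72 h later, 4–8 MΩ pipettes, 50–70% series-resistance compensation, P/−4 leak subtraction. Compound perfused in external solution (vehicle ≤1% DMSO); 0.1 Hz currents, steady-state % inhibition vs vehicle fitted by inhibitor–response regression (0–100 constrained). Boltzmann fits of I–V give Gmax, Vh, k, Vrev.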
# CaV1.2 [1] = molecular target: CaV1.2 (Oryctolagus cuniculus, UniProt P15381); assay: Whole-cell patch-clamp of ICa in HEK293T cells transfected with CaV1.2; assay type: cell-based, rabbit; settings: CaV1.2 WT
# CaV1.4 [2] = molecular target: CaV1.4 (Homo sapiens, UniProt O60840); assay type: cell-based; settings: for IC50: inhibition of ICa, Hill fit
# Sequence of CaV1.4 (O60840 whole entry): as the sequence (O60840 whole entry T1007Y) above, with Y1007T counted along it
# Sequence of CaV1.4 (Q08289 whole entry partner): as the sequence (Q08289 whole entry partner) above
# Sequence of CaV1.4 (Q7Z3S7 20-991 partner limits assumed): as the sequence (Q7Z3S7 20-991 partner limits assumed) above
# Sequence of CaV1.4 (Q7Z3S7 992-1137 partner limits assumed): as the sequence (Q7Z3S7 992-1137 partner limits assumed) above
# CaV1.4 M1129A = CaV1.4 M1129A (Homo sapiens, UniProt O60840, M1129A); assay: Whole-cell patch-clamp of ICa in HEK293T cells, CaV1.4 M1129A mutant; assay type: cell-based
# three CaV3 subtypes = settings: ref Tringham et al., 2012; cited from earlier work
# [3] = tested on: Cav1.4 ICa in mouse cones; settings: 5 μM, ref Davison et al., 2022; cited from earlier work
# Cav1.2 [4] = settings: ref Wei et al., 2024; cited from earlier work
# Cav1.4 [5] = settings: ref Koschak et al., 2003; cited from earlier work
# [6] = CaV3.2, inhibition of ICa, Hill fit, mean ± SEM
# [7] = CaV3.2, drug at 100 nM, mean ± SEM or median
# [8] = CaV1.4, drug at 5 µM, Vhold −90 mV
smiles,measurement,setting,value
"CC(C)(C)CCN1C[C@@H]2C(CNC(=O)c3cc(Cl)cc(Cl)c3)[C@@H]2C1 (stereo partly shown) [ML218, ML218 hydrochloride]",IC50,CaV1.4 M1426A,15 ± 2.9 µM
same,IC50,CaV1.4 T1007Y; CaV1.4 T1007Y,~20 µM and 20 µM
same,IC50,CaV1.2 V1063M,120 ± 60 µM
same,IC50,CaV1.4 M1004A,310 ± 190 µM
same,IC50,CaV3 channels,< 0.5 µM
same,IC50,CaV3.2; [6],0.0237 ± 0.0025 µM
same,IC50,CaV3.2; CaV3.2 ICa,~0.024 µM
same,IC50,CaV1.2 [1],~37 µM and 37 µM
same,IC50,CaV1.4 [2]; CaV1.4 WT,2.1 ± 0.51 µM
same,IC50,CaV1.4 M1129A,0.45 ± 0.16 µM
CC(C)(C)NC(=O)CN1CCC(CNC(=O)c2cc(F)cc(Cl)c2)CC1 [Z944],affinity for CaV3 subtypes higher than for CaV2.2 and CaV1.2,three CaV3 subtypes,70-100 times
same,Vrev,"CaV3.2; CaV3.2, drug at 100 nM",42.96 ± 1.86 mV
same,inhibition of the peak ICa amplitude,"CaV3.2; CaV3.2, drug at 100 nM",~ 40%
same,Gmax,"CaV3.2; CaV3.2, drug at 100 nM, Boltzmann fit of I-V, mean ± SEM or median",0.55 ± 0.13 nS/pF
same,Vh,CaV3.2; [7],-33.47 ± 3.65 mV
same,k,CaV3.2; [7],6.75^† mV
same,Hill Slope,"CaV3.2; CaV3.2, dose-response fit",0.82 ± 0.10
same,IC50,CaV3.2; [6],0.26 ± 0.04 µM
same,IC50,CaV3.2; CaV3.2 ICa,~0.265 µM
same,effect on amplitude of Cav1.4 ICa,[3],increased the amplitude
same,Gmax,CaV1.4 [2]; [8],0.0845 ± 0.0387 nS/pF
same,Vh,CaV1.4 [2]; [8],-6.10 ± 1.54 mV
same,Vrev,CaV1.4 [2]; [8],60.73 ± 4.72 mV
same,k,CaV1.4 [2]; [8],8.89 ± 0.50 mV
same,Hill Slope,"CaV1.4 [2]; CaV1.4 WT, dose-response fit",0.22 ± 0.04
same,IC50,CaV1.4 [2]; CaV1.4 WT,31.5 ± 21 µM
same,IC50 for Cav1.4 higher than that for Cav3.2,CaV1.4 [2]; Cav1.4 versus Cav3.2,~ 100 fold
COC(=O)C1=C(C)NC(C)=C(C(=O)OC2CCCN(Cc3ccccc3)C2)C1c1cccc([N+](=O)[O-])c1 (stereo not shown) [benidipine],higher potency compared to nifedipine,Cav1.2 [4],10 fold
COC(=O)C1=C(C)NC(C)=C(C(=O)OC(C)C)C1c1cccc2nonc12 (stereo not shown) [isradipine],increase in the extent of block on shifting Vhold from −90 mV to −50 mV,Cav1.4 [5],~ 80%
same,inhibition at 1 µM,"CaV1.4 T1007Y; HEK-293T, read-out: inhibition of ICa",~17%
same,inhibition at 1 µM,"CaV1.4 [2]; HEK-293T, read-out: inhibition of ICa amplitude",~78%
